Source: ChEMBL document CHEMBL1155063 (Bioorg Med Chem, 2008)
Activity calls are given as the source filed them. The rule behind the calls is not given here.

Key:
HCT-15 = assay: Growth percent of human HCT15 cells at 10 uM after 48 hrs by MTT assay; conditions: HCT-15, 48 h
DU-145 = assay: Cytotoxicity against human DU145 cells at 10 uM after 48 hrs by MTT assay; assay type: functional; conditions: DU-145, 48 h, values are per cent of control
Procedure, shortened: (§1)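 Single-dose screen on the NCI 60-cell-line panel, run to the Developmental Therapeutics Program protocol (one-dose mean graph). Each value is the growth percentage of treated cells against untreated control cells.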

[1] = biological target: T1, Telomerase reverse transcriptase (Homo sapiens, UniProt O14746); assay: Effect on human TERT expressed in BJ1 cells at 10 uM after 24 hrs by SEAP assay relative to control; conditions: BJ
T1 sequence (O14746 whole entry): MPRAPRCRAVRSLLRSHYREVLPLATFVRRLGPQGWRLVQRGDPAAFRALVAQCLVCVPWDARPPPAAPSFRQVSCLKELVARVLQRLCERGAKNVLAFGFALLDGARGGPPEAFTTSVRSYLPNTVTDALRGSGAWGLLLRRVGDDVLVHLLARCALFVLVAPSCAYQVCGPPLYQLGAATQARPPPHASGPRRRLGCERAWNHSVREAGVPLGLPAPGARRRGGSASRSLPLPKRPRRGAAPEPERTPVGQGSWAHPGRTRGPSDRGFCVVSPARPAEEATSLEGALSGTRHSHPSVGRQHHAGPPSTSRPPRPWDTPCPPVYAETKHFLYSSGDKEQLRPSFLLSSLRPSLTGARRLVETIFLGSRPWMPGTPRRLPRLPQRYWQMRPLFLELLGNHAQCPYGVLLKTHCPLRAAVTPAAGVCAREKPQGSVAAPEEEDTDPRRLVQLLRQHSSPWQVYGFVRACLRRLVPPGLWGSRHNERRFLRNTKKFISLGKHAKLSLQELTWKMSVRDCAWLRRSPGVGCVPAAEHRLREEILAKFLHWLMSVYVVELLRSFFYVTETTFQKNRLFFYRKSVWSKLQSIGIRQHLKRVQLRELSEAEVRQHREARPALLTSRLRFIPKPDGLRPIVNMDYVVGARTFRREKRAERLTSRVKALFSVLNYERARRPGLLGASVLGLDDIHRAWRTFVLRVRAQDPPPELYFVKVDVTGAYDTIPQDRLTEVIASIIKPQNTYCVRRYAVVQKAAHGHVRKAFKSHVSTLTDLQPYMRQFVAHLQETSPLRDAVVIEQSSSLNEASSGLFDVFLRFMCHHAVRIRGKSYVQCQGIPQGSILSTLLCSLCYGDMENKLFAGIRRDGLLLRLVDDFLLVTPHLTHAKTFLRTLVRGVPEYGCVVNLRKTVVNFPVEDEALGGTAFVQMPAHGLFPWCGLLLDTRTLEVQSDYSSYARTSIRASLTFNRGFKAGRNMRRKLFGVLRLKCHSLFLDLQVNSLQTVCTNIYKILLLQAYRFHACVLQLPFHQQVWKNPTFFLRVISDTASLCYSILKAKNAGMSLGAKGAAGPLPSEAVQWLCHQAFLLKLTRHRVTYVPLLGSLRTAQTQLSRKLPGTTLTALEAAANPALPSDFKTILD

HCT-29 = assay: Growth percent of human HCT29 cells at 10 uM after 48 hrs by MTT assay; conditions: HCT-29, 48 h
[2] = biological target: T1, Telomerase reverse transcriptase; assay: Effect on human TERT expressed in H1299 cells at 10 uM after 24 hrs by SEAP assay relative to control
[3] = biological target: T1, Telomerase reverse transcriptase; assay: Inhibition of telomerase in human H1299 cells at 1 to 20 uM by TRAP assay; assay type: cell-based
Procedure, shortened: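 Modified TRAP assay using 2 µg total lysate from H1299 lung cancer cells as the telomerase source. Compounds were tested at 1, 5, 10 and 20 µM. Products were resolved on 10% polyacrylamide gels and stained with SYBR Green. A Taq-polymerase internal control was included, along with positive and negative controls.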

SK-OV-3 = assay: Cytotoxicity against human SKOV3 cells at 10 uM after 48 hrs by MTT assay; assay type: functional; conditions: SK-OV-3, 48 h
Procedure, shortened: as §1

LOX IMVI = assay: Cytotoxicity against human LOXIMVI cells at 10 uM after 48 hrs by MTT assay; assay type: functional; conditions: values are per cent of control
Procedure, shortened: as §1

OVCAR-3 = assay: Cytotoxicity against human OVCAR-3 cells at 10 uM after 48 hrs by MTT assay; assay type: functional; conditions: OVCAR-3, 48 h
Procedure, shortened: as §1

OVCAR-4 = assay: Cytotoxicity against human OVCAR4 cells at 10 uM after 48 hrs by MTT assay; assay type: functional; conditions: OVCAR-4, 48 h
Procedure, shortened: as §1

NCI-H322M = assay: Cytotoxicity against human NCI-H322M cells at 10 uM after 48 hrs by MTT assay; assay type: functional
Procedure, shortened: as §1

SF-268 = assay: Cytotoxicity against human SF268 cells at 10 uM after 48 hrs by MTT assay; assay type: functional; conditions: SF-268, 48 h, values are per cent of control
Procedure, shortened: as §1

CCRF-CEM = assay: Cytotoxicity against human CCRF-CEM cells at 10 uM after 48 hrs by MTT assay; assay type: functional
Procedure, shortened: as §1

NCI-H522 = assay: Growth percent of human NCI-H522 cells at 10 uM after 48 hrs by MTT assay; conditions: NCI-H522, 48 h
SW-620 = assay: Cytotoxicity against human SW620 cells at 10 uM after 48 hrs by MTT assay; assay type: functional; conditions: SW-620, 48 h, values are per cent of control
Procedure, shortened: (§2)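 Single-dose screen in the NCI 60-cell-line panel, run according to the Developmental Therapeutics Program protocol (one-dose mean graph). The result is the growth percentage of treated cells relative to untreated control cells.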

MDA-MB-231 = assay: Cytotoxicity against human MDA-MB-231/ATCC cells at 10 uM after 48 hrs by MTT assay; assay type: functional; conditions: MDA-MB-231, 48 h
Procedure, shortened: as §1

U-251 = assay: Cytotoxicity against human U251 cells at 10 uM after 48 hrs by MTT assay; assay type: functional; conditions: U-251, 48 h, values are per cent of control
Procedure, shortened: as §2

[4] = biological target: T1, Telomerase reverse transcriptase; assay: Effect on human TERT expressed in H1299 cells at 100 uM after 24 hrs by SEAP assay relative to control
HCT-116 = assay: Growth percent of human HCT116 cells at 10 uM after 48 hrs by MTT assay; conditions: HCT-116, 48 h
NCI/ADR-RES = assay: Cytotoxicity against human NCI/ADR-RES cells at 10 uM after 48 hrs by MTT assay; assay type: functional
Procedure, shortened: as §1

PC-3 = assay: Cytotoxicity against human PC3 cells at 10 uM after 48 hrs by MTT assay; assay type: functional; conditions: PC-3, 48 h, values are per cent of control
Procedure, shortened: as §1

MOLT-4 = assay: Cytotoxicity against human MOLT4 cells at 10 uM after 48 hrs by MTT assay; assay type: functional; conditions: MOLT-4, 48 h
Procedure, shortened: as §1

[5] = Cytotoxicity against human TERT immortalized BJ1 cells at 1 uM after 48 hrs by MTT assay relative to control; assay type: cell-based, BJ
Procedure, shortened: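 hTERT-immortalized BJ1 fibroblasts were grown in DMEM with 10% FCS, 1 mM pyruvate and 4 mM […]. Cells (about 2 × 10^3 per well) were seeded and held 24 h at 37 °C. Compounds were freshly dissolved in DMSO, diluted into medium and left on the cells 48 h. MTT was added for 4 h, then SDS/DMF lysis buffer for 16 h. Absorbance was read at 550 nm and expressed relative to untreated cells (100%).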

OVCAR-5 = assay: Cytotoxicity against human OVCAR5 cells at 10 uM after 48 hrs by MTT assay; assay type: functional; conditions: OVCAR-5, 48 h
Procedure, shortened: as §1

[6] = biological target: T1, Telomerase reverse transcriptase; assay: Effect on human TERT expressed in BJ1 cells at 100 uM after 24 hrs by SEAP assay relative to control; conditions: BJ
SR = assay: Cytotoxicity against human SR cells at 10 uM after 48 hrs by MTT assay; assay type: functional
Procedure, shortened: as §2

SN12C = assay: Cytotoxicity against human SN12C cells at 10 uM after 48 hrs by MTT assay; assay type: functional
Procedure, shortened: as §1

SK-MEL-28 = assay: Cytotoxicity against human SK-MEL-28 cells at 10 uM after 48 hrs by MTT assay; assay type: functional; conditions: SK-MEL-28, 48 h, values are per cent of control
Procedure, shortened: as §1

BT-549 = assay: Cytotoxicity against human BT549 cells at 10 uM after 48 hrs by MTT assay; assay type: functional; conditions: BT-549, 48 h
Procedure, shortened: as §1

SK-MEL-2 = assay: Cytotoxicity against human SK-MEL-2 cells at 10 uM after 48 hrs by MTT assay; assay type: functional; conditions: SK-MEL-2, 48 h, values are per cent of control
Procedure, shortened: as §1

[7] = Cytotoxicity against human CAK1-1 cells at 10 uM after 48 hrs by MTT assay; assay type: functional; conditions: CAK1-1, 48 h
Procedure, shortened: as §1

SF-295 = assay: Cytotoxicity against human SF295 cells at 10 uM after 48 hrs by MTT assay; assay type: functional; conditions: SF-295, 48 h, values are per cent of control
Procedure, shortened: as §1

HL-60 = assay: Cytotoxicity against human HL60 cells at 10 uM after 48 hrs by MTT assay; assay type: functional; conditions: HL-60, 48 h
Procedure, shortened: as §1

SNB-75 = assay: Cytotoxicity against human SNB75 cells at 10 uM after 48 hrs by MTT assay; assay type: functional; conditions: SNB-75, 48 h, values are per cent of control
Procedure, shortened: as §2

| residual activity [2] [%] | residual activity [4] [%] | Structure (SMILES) | growth percent at 10 µM (HCT-15) [%] | growth, % of control at 10 µM (DU-145) [%] | growth percent at 10 µM (HCT-29) [%] | growth percent at 10 µM (SK-OV-3) [%] | growth, % of control at 10 µM (LOX IMVI) [%] | growth percent at 10 µM (OVCAR-3) [%] | growth percent at 10 µM (OVCAR-4) [%] | growth percent at 10 µM (NCI-H322M) [%] | growth, % of control at 10 µM (SF-268) [%] | growth percent at 10 µM (CCRF-CEM) [%] | growth percent at 10 µM (NCI-H522) [%] | growth, % of control at 10 µM (SW-620) [%] | growth percent at 10 µM (MDA-MB-231) [%] | growth, % of control at 10 µM (U-251) [%] | growth percent at 10 µM (HCT-116) [%] | growth percent at 10 µM (NCI/ADR-RES) [%] | growth, % of control at 10 µM (PC-3) [%] | growth percent at 10 µM (MOLT-4) [%] | further results |
| --- | --- | --- | --- | --- | --- | --- | --- | --- | --- | --- | --- | --- | --- | --- | --- | --- | --- | --- | --- | --- | --- |
| 29 | 17 | O=C(CCN1CCCC1)Nc1ccc2c(c1)C(=O)c1cc(NC(=O)CCN3CCCC3)ccc1C2=O | 56.1 | 29.5 | 19.5 | 27.1 | 30.7 | 36.9 | 49.8 | 45.8 | 26.7 | 3.74 | 29.2 | 20 | 30.5 | 18.2 | 10.5 | 80.6 | 21.7 | 23 | residual activity [1]: 67%; Activity [3]: Active; viability at 48 h, 1 µM [5]: 82%; growth percent at 10 µM (OVCAR-5): 18.8%; residual activity [6]: 109%; growth percent at 10 µM (SR): 19.8%; growth percent at 10 µM (SN12C): 6.68%; growth, % of control at 10 µM (SK-MEL-28): 15%; growth percent at 10 µM (BT-549): 76.9%; growth, % of control at 10 µM (SK-MEL-2): -45.2%; growth percent at 10 µM [7]: 55.5%; growth, % of control at 10 µM (SF-295): 48.6%; growth percent at 10 µM (HL-60): 85.8%; growth, % of control at 10 µM (SNB-75): 77.5% |
| 40 | 21 | CN(C)CC(=O)Nc1ccc2c(c1)C(=O)c1cc(NC(=O)CN(C)C)ccc1C2=O | 16.3 | 78.7 | 11.7 | 70.3 | -52.3 | 43.6 | 45.7 | 32.4 | 64.9 | -13.2 | 61.8 | 23.4 | 4.49 | 16.1 | 19.1 | 47.8 | 59 | 29.1 | residual activity [1]: 44%; viability at 48 h, 1 µM [5]: 96%; growth percent at 10 µM (OVCAR-5): 73.2%; residual activity [6]: 3%; growth percent at 10 µM (SR): -46.5%; growth percent at 10 µM (SN12C): 28%; growth, % of control at 10 µM (SK-MEL-28): 32.1%; growth percent at 10 µM (BT-549): 85.4%; growth, % of control at 10 µM (SK-MEL-2): -30.4%; growth percent at 10 µM [7]: 59.3%; growth, % of control at 10 µM (SF-295): -83.5%; growth percent at 10 µM (HL-60): -65%; growth, % of control at 10 µM (SNB-75): 76.1% |
| 81 | 81 | O=C1c2ccc(NC(=O)C3CC3)cc2C(=O)c2cc(NC(=O)C3CC3)ccc21 | 86.3 | 98.8 | 106 | 93.2 | 90.3 | 103 | 97.5 | 106 | 95.1 | 90.7 | 89.4 | 105 | 97 | 72.6 | 87.1 | 90.8 | 107 | 94.3 | viability at 48 h, 1 µM [5]: 60%; growth percent at 10 µM (OVCAR-5): 112%; growth percent at 10 µM (SR): 1.69%; growth percent at 10 µM (SN12C): 82.9%; growth, % of control at 10 µM (SK-MEL-28): 109%; growth percent at 10 µM (BT-549): 92.5%; growth, % of control at 10 µM (SK-MEL-2): 16.9%; growth percent at 10 µM [7]: 88.4%; growth, % of control at 10 µM (SF-295): 86.6%; growth percent at 10 µM (HL-60): 62.5%; growth, % of control at 10 µM (SNB-75): 89.2% |
